How the values were obtained:
[1] = Antiinflammatory activity in rat PMNC assessed as inhibition of platelet activating factor-induced beta-glucuronidase release at 10 uM treated 15 mins before PAF by spectrophotometry; type: functional
[2] = Hepatoprotective activity in rat WB-F344 cells assessed as inhibition of D-galactosamine-induced cytotoxicity at 100 uM treated 1 hr before D-galactosamine challenge after 24 hrs by MTT assay; type: functional
Summary of the method: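 Cells plated at 1 × 10⁴ per well in DMEM with 10% fetal calf serum, penicillin and streptomycin, precultured 24 h at 37 °C, 5% CO₂. Sample added in fresh medium 1 h before 50 mM DL-galactosamine for 24 h. Sample toxicity run in parallel without galactosamine. MTT 0.5 mg/mL for 4 h, formazan dissolved in DMSO, OD 490 nm, % inhibition calculated.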

[3] = tested on: BGC-823; experiment: Cytotoxicity against human BGC823 cells; type: functional, cell-based
[4] = tested on: A2780; experiment: Cytotoxicity against human A2780 cells; type: functional, cell-based

SMILES	inhibition at 10 µM [1] [%]	inhibition at 100 µM [2] [%]	IC50 [3] [nM]	IC50 [4] [nM]
O=C(O)C[C@]12OC(=O)C[C@H]1O[C@@H]1Cc3c(O)cc(O)cc3O[C@@H]12	46	40		
COc1cc([C@H]2c3cc(O)c(OC)cc3C[C@@H](C)[C@@H]2C)ccc1O	48			
COc1cc([C@H]2OC(=O)[C@](C)(O)[C@@H]2C)ccc1O	76	39		
COC(=O)c1cc(OC)c2c(c1-c1c(CO)cc(OC)c3c1OCO3)OCO2 [BICYCLOL]		41		
COc1cc(C[C@@H](C)[C@@H](C)Cc2ccc(O)c(OC)c2)ccc1O [MESODIHYDROGUAIARETIC ACID]	54			
CCO[C@H](c1ccc(O)c(OC)c1)[C@@H](C)C(C)=O	42	54		
COc1cc([C@@H](O)[C@@H](C)C(C)=O)ccc1O		43		
C#CCCCCCCCC/C=C/C1=C[C@H](C)OC1=O [HAMABIWALACTONE A]	60			
COc1cc([C@@H](OC)[C@@H](C)C(C)=O)ccc1O	67	47		
CC[C@@]1(O)C(=O)OCc2c1cc1n(c2=O)Cc2cc3ccccc3nc2-1 [CAMPTOTHECIN]			210	
COc1cc([C@@H]2c3c(cc(OC)c(O)c3OC)C[C@@H](C)[C@H]2C)ccc1O	47			
C=C1OC(=O)/C(=C/CCCCCCCCCCCCCCCCC)[C@H]1O			130	2660

— ChEMBL document CHEMBL1153739, “Chemical constituents of the bark of Machilus wangchiana and their biological activities” (J Nat Prod, 2009)
